# Screens deposited in PubChem by several laboratories.
# CRFR2-BP ag = agonists of human CRF-binding protein/CRF-R2 receptor complex; hit rate 0.46% among 350,000; activation, % at 13.2 µM; HEK293 CRF-R2/CRF-BP, calcium dye fluorescence (FLIPR); percent of saturating CRF peptide response;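 active means activation of at least 50%, plus an integration ratio under a set limit after plate pattern correction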;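 further: plate controls were neutral control wells without compound for no effect and CRF at EC100 for full effect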
# TMEM16A act = mouse TMEM16A channel activation, primary screen; Q8BHY3; HEK293 TMEM16A/YFP-H148Q/I152L, iodide quench fluorescence; active compounds read low; B-score at 10 µM; hit rate 0.3% among 340,000;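 active means fluorescence-ratio B-score plate-corrected deviation score at least 3 library SD below zero, with starting fluorescence score within 5 deviations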;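 further: channel opened by trigger with iodide after compound preincubation; score built on the fluorescence ratio of max minus min over baseline; more negative score means more quench and so TMEM16A activation or potentiation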
# TMEM16A inh = inhibitors of mouse TMEM16A calcium-activated chloride channel; normalized B-score (activity score, 25-100; higher = stronger inhibition) at 10 µM; HEK293 TMEM16A/YFP iodide influx fluorescence, ionomycin; hit rate 1.2% among 310,000; AID 588511; Q8BHY3;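 active means ratio plate-corrected score three or more library SD toward inhibition, starting fluorescence score within five deviations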;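 further: score derived from kinetic fluorescence span divided by baseline fluorescence per well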
# TAAR1 antagonist = antagonists of human TAAR1. Q96RJ0. CHO RD-HGA16 TAAR1, Fluo-8 calcium fluorescence, antagonist. inhibition, % at 3 µM. hit rate 1.5% among 360,000. AID 624466;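 active means inhibition above a per-plate cutoff, the mean inhibition of test compounds on that plate plus 3 SD, cut at about 49% in these data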;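 further: 0% = DMSO plus EC80 beta-PEA response and 100% = DMSO alone without agonist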
# Target sequence (Q96RJ0 whole entry, looked up): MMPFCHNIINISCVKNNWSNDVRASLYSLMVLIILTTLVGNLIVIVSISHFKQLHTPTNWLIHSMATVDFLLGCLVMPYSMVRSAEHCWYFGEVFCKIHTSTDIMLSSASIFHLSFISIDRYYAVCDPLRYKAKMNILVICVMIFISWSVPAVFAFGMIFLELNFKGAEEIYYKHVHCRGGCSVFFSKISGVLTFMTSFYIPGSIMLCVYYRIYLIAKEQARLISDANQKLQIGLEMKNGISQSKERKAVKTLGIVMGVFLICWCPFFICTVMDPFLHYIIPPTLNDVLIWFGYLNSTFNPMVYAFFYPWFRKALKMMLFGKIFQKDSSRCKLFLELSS
#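 Material: CHO RD-HGA16 cells bearing hTAAR1; compound dosing: one-point dosing, 3 µM nominal final; schedule: dye loading 75 min at 37 °C, then 30 min room temperature; measured by: calcium fluorescence with Fluo-8; control set: vehicle and agonist controls; replication: n of 1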
# TAAR1 ag = human TAAR1 agonism. CHO RD-HGA16 TAAR1, Fluo-8 calcium fluorescence; vehicle wells 0%, saturating PEA agonist 100%. hit rate 0.99% among 360,000. activation, % at 3 µM. AID 624467;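 active means activation above the mean activation of all test compounds in the run plus 3 SD, cut at about 38% in these data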
#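 Benchmarks: low control DMSO, high control PEA (EC100); System: CHO RD-HGA16 cells carrying human TAAR1 plus Gα16; Detection: Fluo-8 fluorescence, 5 s baseline then 140 s kinetic read; Schedule: 17-24 h plating, Fluo-8 75 min 37 °C, 30 min RT; Read-out basis: % activation from peak over basal fluorescence ratio, DMSO-to-PEA scaled.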
# CRFBP-R2 block = blocks CRF-induced signaling of the CRF-BP/CRF-R2 complex; HEK293 CRF-R2/CRF-BP, CRF-induced calcium fluorescence; inhibition, % at 11.8 µM; hit rate 0.59% among 350,000;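 active means inhibition of the ligand-induced calcium signal above about 50% at the single tested concentration, limit read from the data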
# TAAR1 nonsel count = nonselective antagonist in TAAR1 antagonist counter-screen. shares compounds with TAAR1 antagonist. counterscreen cell line, calcium fluorescence, antagonist mode. inhibition, % at 3 µM. hit rate 77% among 2,400. AID 651780; in the data active means inhibition above about 22%;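 further: CHO-Ga16 host cells stimulated with ATP at an EC80 level; 0% = agonist EC80 plus vehicle and 100% = vehicle without agonist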
# TAAR1 antag conf = human TAAR1 antagonism, confirmed; inhibition, % at 3 µM; shares compounds with TAAR1 antagonist; TAAR1-expressing cells, fluorescence antagonist read-out; hit rate 40% among 2,400; AID 651785; in the data active means inhibition above about 49%;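 further: CHO-Ga16 host cells challenged with agonist PEA near its EC80; 0% = agonist at EC80 plus vehicle and 100% = vehicle with no agonist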
# Ga16 nonsel ag = nonselective Ga16 agonism, counter-screen; shares compounds with TAAR1 antagonist; Ga16-expressing cells, calcium fluorescence, agonist counterscreen; activation, % at 3 µM; hit rate 18% among 2,400; in the data active means activation above about 12%;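 further: 0% = vehicle wells and 100% = saturating stimulus response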
# TAAR1 ag count = counter-screen for human TAAR1 antagonists: TAAR1 agonists. hit rate 2% among 2,400. activation, % at 3 µM. shares compounds with TAAR1 antagonist. hTAAR1 cell line, fluorescence activation, agonist mode; in the data active means activation above about 37%;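 further: CHO cells stably expressing TAAR1 with calcium dye readout; 0% = DMSO vehicle and 100% = full agonist response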
# * marks the source's active call; other numbers are inactive results; i = inactive; x = no result given. Compounds with a hit are over-represented: about 3.9% of the library has one in this group of screens.
SMILES,CRFR2-BP ag,TMEM16A act,TMEM16A inh,TAAR1 antagonist,TAAR1 ag,CRFBP-R2 block,TAAR1 nonsel count,TAAR1 antag conf,Ga16 nonsel ag,TAAR1 ag count
COc1ccc(C(=O)N/N=C/c2ccc(OC)c(OS(=O)(=O)c3ccccc3)c2)cc1,-1,i,i,71*,4,-11,19,33,5,0
Cc1ccccc1OCc1nc2ccccc2c(=O)n1/N=C/c1cn[nH]c1-c1ccccc1,-1,i,i,64*,12,-35,27*,56*,5,7
O=S(=O)(Nc1nccs1)c1ccc(NS(=O)(=O)c2c(F)cc(F)c(Cl)c2F)cc1,-1,i,x,-2,0,2,x,x,x,x
CCN(CC)S(=O)(=O)c1ccc2c(c1)N(CC(=O)N1CCC(C(N)=O)CC1)C(=O)CO2,0,i,i,-34,2,26,x,x,x,x
Nc1ccc(-c2nc3cc([N+](=O)[O-])ccc3o2)cc1,0,i,i,55*,5,1,20,19,3,-3
CCOc1cc(/C=N/NC(N)=O)cc(Br)c1OCC(=O)Nc1cccc2ccccc12,2,i,i,66*,37,-23,31*,55*,14*,17
CC(C)(CNC(=O)c1ccc(-c2cccc(C(F)(F)F)c2)o1)N1CCOCC1,-5,i,i,-36,-1,-3,x,x,x,x
CCOC(=O)CSc1nc2cc(C(=O)N3CCCC3)ccc2c(=O)n1Cc1ccccc1,0,i,i,105*,-3,-39,-2,-9,1,1
c1ccc(Oc2ccc(-n3cnnn3)cc2)cc1,-1,i,i,105*,-1,7,8,2,4,5
Cc1ccc(-c2noc(CCC(=O)N3CCN(c4cc(C)ccc4C)CC3)n2)cc1,1,x,x,-35,0,-11,x,x,x,x
Cc1ccc(C)c(N(C(=O)CNC(=O)c2ccco2)C(C(=O)NCC2CCCO2)c2ccccc2)c1 (stereo unspecified),-1,i,i,61*,24,-4,20,48,9,7
Nc1ccc(-c2nc3ccccc3[nH]2)cc1,0,i,i,-4,2,-7,x,x,x,x
COc1ccc(OC)c(-c2csc(NC(=O)C3COc4ccccc4O3)n2)c1 (stereo unspecified),4,i,i,41,0,32,x,x,x,x
COc1ccc(CCNCC(O)COc2cccc(Br)c2)cc1 (stereo unspecified),0,i,i,-12,14,-58,x,x,x,x
CCOC(=O)N[C@@H](Cc1cccnc1)C(=O)N1CCC[C@H]1C(=O)NC1CCCC1,x,x,x,-12,3,x,x,x,x,x
O=C(COC(=O)[C@@H]1CC(O)CN1S(=O)(=O)c1ccccc1[N+](=O)[O-])Nc1ccc2ccccc2c1 (stereo partly specified),2,i,i,68*,25,-15,41*,50*,16*,13
COc1ccc(CCN2C(=O)C(Oc3ccccc3)C2c2ccc3c(c2)OCO3)cc1 (stereo unspecified),3,i,i,31,12,36,x,x,x,x
COc1ccc(OC)c(CN2C(=O)CSCC2(C)C(=O)NCc2ccccc2)c1 (stereo unspecified),x,x,x,-21,8,x,x,x,x,x
COc1cccc(NC(=O)c2cc(-c3ccccn3)nc3ccccc23)c1,0,i,x,56*,18,-6,28*,42,7,4
COc1ccc(-c2cc(C(=O)N(C)CC(=O)Nc3cccc(F)c3)c3ccccc3n2)cc1,2,i,i,82*,8,-9,41*,61*,10,6
CCCCCC(=O)NCc1c(C(F)(F)F)nn(C)c1N1CCOCC1,-7,i,i,-7,0,23,x,x,x,x
O=C(CNC(=O)c1nc[nH]c1C(=O)NCC(=O)OCc1ccccc1)OCc1ccccc1,-1,i,i,69*,16,11,37*,56*,10,10
CC(=O)N1CCc2cc(C(=O)CN3CCN(c4ccccn4)CC3)ccc21,-1,i,i,-25,14,3,x,x,x,x
CCOC(=O)C1CCCN(c2c(C(=O)c3ccccc3)cnc3ccccc23)C1 (stereo unspecified),1,i,i,54*,10,-25,12,40,5,5
O=C(N/N=C/C=C/c1ccccc1[N+](=O)[O-])c1cc(-c2ccccc2)n[nH]1,-2,i,i,60*,24,-35,24*,39,9,7
SMILES,CRFR2-BP ag,TMEM16A act,TMEM16A inh,TAAR1 antagonist,TAAR1 ag,CRFBP-R2 block,TAAR1 nonsel count,TAAR1 antag conf,Ga16 nonsel ag,TAAR1 ag count
CCOc1ccc2nc(NC(=O)CN3CCC(n4nnc5cc(F)ccc54)CC3)sc2c1,2,i,i,68*,14,-40,23*,42,6,6
O=C(CCCSCCCC(=O)NN=Cc1ccccc1)NN=Cc1ccccc1,0,i,x,66*,22,-6,43*,56*,10,44*
COc1ccc(C(=O)Nc2ccc(Cn3ccnc3)cc2)cc1OC,0,i,i,1,1,2,x,x,x,x
Cc1ccc(C)c(N2CCN(C(=O)CCCOc3cc(=O)n(C)c4ccccc34)CC2)c1,-1,i,i,54*,25,-9,39*,56*,13*,16
O=C(COC(=O)C1CC2CCCC(C1)C2=O)NNC(=O)c1ccc([N+](=O)[O-])cc1 (stereo unspecified),-1,i,i,-16,0,1,x,x,x,x
O=C(Nc1ccccc1)C1=C[C@@H](c2coc3ccccc3c2=O)C[C@@H](OCc2ccc(CO)cc2)O1,-1,i,i,51*,8,7,20,25,2,-1
NC(=O)c1nsc(C(=O)N(c2cccc(O)c2)C(C(=O)NC2CCCC2)c2ccc(Cl)cc2)c1N (stereo unspecified),-3,i,i,66*,0,47,25*,53*,6,12
COC(=O)C[C@H](NC(=O)Cn1cnc2c(SC)nc(N)nc21)C(=O)OC,2,x,x,0,2,-4,x,x,x,x
N#Cc1cccc(NC(=O)c2cc(C3CCCCN3C(=O)CCCc3ccccc3)on2)c1 (stereo unspecified),x,x,x,61*,10,x,34*,54*,11,14
O=C(NCc1ccccc1)C(c1ccc(-c2ccccc2)cc1)N1CCN(C(=O)C2CCCO2)CC1 (stereo unspecified),x,x,x,-25,0,x,x,x,x,x
